Test results from ChEMBL document CHEMBL1128722, “Mechanism-based isocoumarin inhibitors for human leukocyte elastase. Effect of the 7-amino substituent and 3-alkoxy group in 3-alkoxy-7-amino-4-chloroisocoumarins on inhibitory potency” (J Med Chem, 1995).

Experiments:
[1] = target: T1, Neutrophil elastase (Homo sapiens) (UniProt P08246); assay: Inhibition of human leukocyte elastase.
T1 sequence (whole entry): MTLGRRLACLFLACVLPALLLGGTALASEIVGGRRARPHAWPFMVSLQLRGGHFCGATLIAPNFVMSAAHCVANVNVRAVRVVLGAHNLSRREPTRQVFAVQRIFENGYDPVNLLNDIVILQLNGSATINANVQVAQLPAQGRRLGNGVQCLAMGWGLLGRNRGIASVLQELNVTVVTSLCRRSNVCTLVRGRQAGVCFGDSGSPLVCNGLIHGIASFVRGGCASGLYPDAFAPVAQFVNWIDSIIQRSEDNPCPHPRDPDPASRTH
Procedure, shortened: (§1)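 Kitz–Wilson incubation method. Enzyme was preincubated with inhibitor (added in DMSO) in 0.1 M HEPES, 0.5 M NaCl, pH 7.5, at 25 °C. Aliquots were taken over time and diluted into pNA substrate: HLE MeO-Suc-Ala-Ala-Pro-Val-pNA (0.2–0.5 mM), PPE Suc-Ala-Ala-Ala-pNA, ChT and Cat G Suc-Val-Pro-Phe-pNA (0.4–0.5 mM). Release was read at 410 nm. kobs/[I] from ln(v0/vt) vs time. Mean of two determinations. Fast rates measured with equimolar inhibitor and enzyme.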

[2] = target: T1, Neutrophil elastase (Homo sapiens); assay: Second order inactivation rate constant for inhibition of human leukocyte elastase.; procedure, shortened: as §1
[3] = target: T2, Chymotrypsin-like elastase family member 2A (Sus scrofa) (UniProt P08419); assay: The second order inactivation rate constant expressed as inhibition of porcine pancreatic elastase (PPE).Inhibitor concentrations were 0.04-2.0 mM
T2 sequence (whole entry): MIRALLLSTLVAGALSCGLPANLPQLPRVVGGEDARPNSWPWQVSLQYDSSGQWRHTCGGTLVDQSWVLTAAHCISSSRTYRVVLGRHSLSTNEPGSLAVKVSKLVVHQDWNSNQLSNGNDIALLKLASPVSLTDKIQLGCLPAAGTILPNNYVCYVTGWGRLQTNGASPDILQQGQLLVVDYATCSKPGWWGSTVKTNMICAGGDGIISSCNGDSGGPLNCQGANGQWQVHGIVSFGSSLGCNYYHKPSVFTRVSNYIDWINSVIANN

[4] = Half-life for hydrolysis was determined from kinetic constant.; assay type: ADME
Procedure, shortened: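 Spontaneous hydrolysis in 0.1 M HEPES, 0.5 M NaCl, pH 7.5, 10% v/v DMSO final, 25 °C. Inhibitor added from 2.9–5.0 mM DMSO stock. Ring opening followed as absorbance decrease at 385 nm (ε385 = 3300 M⁻¹ cm⁻¹). Half-life from the first-order rate. Two determinations, standard errors ±15% or less.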

[5] = target: T1, Neutrophil elastase (Homo sapiens); assay: The second order inactivation rate constant expressed as inhibition of human leukocyte elastase (HLE). Inhibitor concentrations were 0.07-710 uM; procedure, shortened: as §1
[6] = target: T3, Cathepsin G (Homo sapiens) (UniProt P08311); assay: Inhibition of cathepsin G(Cat G) at 35-710 uM; procedure, shortened: as §1
T3 sequence (whole entry): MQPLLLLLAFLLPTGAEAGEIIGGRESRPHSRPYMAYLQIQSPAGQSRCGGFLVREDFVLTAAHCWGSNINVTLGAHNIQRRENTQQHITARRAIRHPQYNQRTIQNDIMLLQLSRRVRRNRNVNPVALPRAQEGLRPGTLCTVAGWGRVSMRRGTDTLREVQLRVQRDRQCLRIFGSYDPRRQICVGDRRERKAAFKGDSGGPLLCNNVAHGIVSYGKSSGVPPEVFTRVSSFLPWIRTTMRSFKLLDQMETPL

[7] = target: T1, Neutrophil elastase (Homo sapiens); assay: Inhibition of human leukocyte elastase(HLE) at 0.7-1.7 uM; procedure, shortened: as §1
[8] = target: Chymotrypsinogen A (Bos taurus) (UniProt P00766); assay: The second order inactivation rate constant was expressed as inhibition of chymotrypsin (ChT).Inhibitor concentrations were 360-570 uM; procedure, shortened: as §1
[9] = target: T1, Neutrophil elastase (Homo sapiens); assay: The second order inactivation rate constant was expressed as inhibition of human leukocyte elastase (HLE). Inhibitor concentrations were 0.4-4 uM; procedure, shortened: as §1
[10] = target: T2, Chymotrypsin-like elastase family member 2A (Sus scrofa); assay: The second order inactivation rate constant was expressed as inhibition of porcine pancreatic elastase (PPE).Inhibitor concentrations were 2-600 uM; procedure, shortened: as §1
[11] = target: T3, Cathepsin G (Homo sapiens); assay: Inhibition of cathepsin G at 35-710 uM; procedure, shortened: as §1

| SMILES | K obs / 1 [3] [M⁻¹ s⁻¹] | K obs / 1 [5] [M⁻¹ s⁻¹] | also measured |
| --- | --- | --- | --- |
| COCCOCCOc1oc(=O)c2cc(N)ccc2c1Cl | – | – | [I] [1]: 710 µM; k obs / 1 [2]: 33 M⁻¹ s⁻¹ |
| O=C(Nc1ccccc1)Nc1ccc(C(=O)NC(Cc2ccccc2)C(=O)Nc2ccc3c(Cl)c(OCCBr)oc(=O)c3c2)cc1 (centres undefined) | 130 | 6100 | – |
| CCCOc1oc(=O)c2cc(NC(=O)[C@@H](NC(=O)OC(C)(C)C)C(C)C)ccc2c1Cl | – | – | k obs / 1 [7]: 64000 M⁻¹ s⁻¹ |
| C[C@@H](NC(=O)Nc1ccc2c(Cl)c(OCCBr)oc(=O)c2c1)c1ccccc1 | 2660 | > 570000 | inhibition [6]: 21% |
| COc1oc(=O)c2cc(NC(=O)CBr)ccc2c1Cl | – | – | K obs / 1 [8]: 350 M⁻¹ s⁻¹; K obs / 1 [9]: 39000 M⁻¹ s⁻¹; K obs / 1 [10]: 3500 M⁻¹ s⁻¹ |
| C[C@H](NC(=O)OC(C)(C)C)C(=O)N[C@@H](C)C(=O)Nc1ccc2c(Cl)c(OCCBr)oc(=O)c2c1 | 1670 | 230000 | K obs / 1 [11]: 46 M⁻¹ s⁻¹ |
| O=C(Nc1ccc2c(Cl)c(OCCBr)oc(=O)c2c1)NC(c1ccccc1)c1ccccc1 | 6 | 4410 | – |
| CCCOc1oc(=O)c2cc(NC(=O)OCC)ccc2c1Cl | – | – | k obs / 1 [7]: > 180000 M⁻¹ s⁻¹ |
| CC(Br)COc1oc(=O)c2cc(N)ccc2c1Cl (centres undefined) | 62 | 24000 | K obs / 1 [11]: 150 M⁻¹ s⁻¹ |
| Cc1ccc(C(=O)N[C@@H](Cc2ccccc2)C(=O)Nc2ccc3c(Cl)c(OCCBr)oc(=O)c3c2)cc1 | 32 | 49000 | – |
| CC(C)(C)OC(=O)N[C@H](Cc1ccccc1)C(=O)Nc1ccc2c(Cl)c(OCCBr)oc(=O)c2c1 | 30 | 160000 | inhibition [6]: 19% |
| O=C(N[C@@H](Cc1ccccc1)C(=O)Nc1ccc2c(Cl)c(OCCBr)oc(=O)c2c1)c1ccccc1 | 11 | 30000 | – |
| O=C1CC(c2ccccc2)CC(=O)N1c1ccc2c(Cl)c(OCCBr)oc(=O)c2c1 | 75 | 85000 | half-life [4]: > 48 h |
| CCCOc1oc(=O)c2cc(NC(=O)CCC)ccc2c1Cl | – | – | k obs / 1 [7]: > 120000 M⁻¹ s⁻¹ |
| C[C@H](NC(=O)Nc1ccc2c(Cl)c(OCCBr)oc(=O)c2c1)c1ccccc1 | 9900 | > 440000 | K obs / 1 [11]: 77 M⁻¹ s⁻¹ |
| CCCOc1oc(=O)c2cc(NC(=O)CCc3ccccc3)ccc2c1Cl | – | – | k obs / 1 [7]: > 250000 M⁻¹ s⁻¹ |
| C[C@@H](NC(=O)Nc1ccc2c(Cl)c(OCCBr)oc(=O)c2c1)c1cccc2ccccc12 | 20 | 310000 | half-life [4]: > 48 h |
| O=C(CCc1ccccc1)Nc1ccc2c(Cl)c(OCCBr)oc(=O)c2c1 | 11 | – | – |
| COc1oc(=O)c2cc(NC(=O)[C@H](Cc3c[nH]c4ccccc34)NC(=O)OC(C)(C)C)ccc2c1Cl | – | – | k obs / 1 [8]: 33 M⁻¹ s⁻¹; k obs / 1 [9]: 79000 M⁻¹ s⁻¹; k obs / 1 [10]: 5800 M⁻¹ s⁻¹ |
| CCCOc1oc(=O)c2cc(N)ccc2c1Cl | – | – | [I] [1]: 2.6 µM; half-life [4]: 4.6 h; k obs / 1 [2]: 54000 M⁻¹ s⁻¹ |
| C[C@@H](OC(=O)Nc1ccccc1)C(=O)Nc1ccc2c(Cl)c(OCCBr)oc(=O)c2c1 | 13 | 140000 | half-life [4]: 6.4 h |

| SMILES | K obs / 1 [3] [M⁻¹ s⁻¹] | K obs / 1 [5] [M⁻¹ s⁻¹] | also measured |
| --- | --- | --- | --- |
| O=C(Cc1ccccc1)Nc1ccc2c(Cl)c(OCCBr)oc(=O)c2c1 | 4950 | 480000 | K obs / 1 [11]: 70 M⁻¹ s⁻¹ |
| O=c1oc(OCCBr)c(Cl)c2ccc(NC(=S)Nc3ccccc3)cc12 | 1250 | > 480000 | K obs / 1 [11]: 200 M⁻¹ s⁻¹ |
| O=C(Cc1ccccc1)Nc1ccc2c(Cl)c(OCCCBr)oc(=O)c2c1 | 28 | 32400 | inhibition [6]: 28% |
| COc1oc(=O)c2cc(NC(=O)C(Cc3ccccc3)NC(=O)c3cccc(NC(=O)Nc4ccccc4)c3)ccc2c1Cl (centres undefined) | – | – | k obs / 1 [8]: 110 M⁻¹ s⁻¹; k obs / 1 [9]: 28000 M⁻¹ s⁻¹; k obs / 1 [10]: 54 M⁻¹ s⁻¹ |
| CCCOc1oc(=O)c2cc(NC(=O)c3cccc([N+](=O)[O-])c3)ccc2c1Cl | – | – | k obs / 1 [7]: > 210000 M⁻¹ s⁻¹ |
| O=C(Nc1ccc2c(Cl)c(OCCBr)oc(=O)c2c1)Nc1cccc2ccccc12 | 76 | 390000 | inhibition [6]: 22% |
| CC(C)(C)CC(=O)Nc1ccc2c(Cl)c(OCCBr)oc(=O)c2c1 | 3650 | – | K obs / 1 [11]: 240 M⁻¹ s⁻¹ |
| CC(C)Oc1oc(=O)c2cc(N)ccc2c1Cl | – | – | [I] [1]: 26 µM; k obs / 1 [2]: 2000 M⁻¹ s⁻¹ |
| CC(Br)COc1oc(=O)c2cc([N+](=O)[O-])ccc2c1Cl (centres undefined) | 1060 | – | K obs / 1 [11]: 1660 M⁻¹ s⁻¹ |
| CCCOc1oc(=O)c2cc(NC(=O)CC(C)C)ccc2c1Cl | – | – | k obs / 1 [7]: > 220000 M⁻¹ s⁻¹ |
| CCCOc1oc(=O)c2cc(NC(C)=O)ccc2c1Cl | – | – | k obs / 1 [7]: > 190000 M⁻¹ s⁻¹ |
| COc1oc(=O)c2cc(N)ccc2c1Cl | – | – | [I] [1]: 6 µM; half-life [4]: 3.3 h; k obs / 1 [2]: 10000 M⁻¹ s⁻¹ |
| COC(=O)CCCC(=O)Nc1ccc2c(Cl)c(OCCBr)oc(=O)c2c1 | 2730 | > 170000 | – |
| CCCOc1oc(=O)c2cc(NC(=O)CSC)ccc2c1Cl | – | – | k obs / 1 [7]: > 150000 M⁻¹ s⁻¹ |
| CCOc1oc(=O)c2cc(N)ccc2c1Cl | – | – | [I] [1]: 4 µM; half-life [4]: 3.6 h; k obs / 1 [2]: 9400 M⁻¹ s⁻¹ |
| CC(C)NC(=O)Nc1ccc2c(Cl)c(OCCBr)oc(=O)c2c1 | 4470 | 646000 | K obs / 1 [11]: 77 M⁻¹ s⁻¹ |
| CC(C)COc1oc(=O)c2cc(N)ccc2c1Cl | – | – | [I] [1]: 50 µM; k obs / 1 [2]: 2700 M⁻¹ s⁻¹ |
| O=c1oc(OCCBr)c(Cl)c2ccc(N[N+](=O)[O-])cc12 | 6330 | 65600 | K obs / 1 [11]: 710 M⁻¹ s⁻¹ |
| COCCOc1oc(=O)c2cc(N)ccc2c1Cl | – | – | [I] [1]: 7.8 µM; k obs / 1 [2]: 390 M⁻¹ s⁻¹ |
| O=C(O)c1ccc(N/C(S)=N/c2ccc3c(Cl)c(OCCBr)oc(=O)c3c2)cc1 | – | > 390000 | K obs / 1 [11]: 450 M⁻¹ s⁻¹ |
| O=C(O)c1cccc(N/C(S)=N/c2ccc3c(Cl)c(OCCBr)oc(=O)c3c2)c1 | – | > 240000 | K obs / 1 [11]: 320 M⁻¹ s⁻¹ |

Second part, led by results:

| K obs / 1 [3] [M⁻¹ s⁻¹] | K obs / 1 [5] [M⁻¹ s⁻¹] | SMILES | also measured |
| --- | --- | --- | --- |
| 12 | 170000 | CC(C)(C)OC(=O)N[C@@H](Cc1c[nH]c2ccccc12)C(=O)Nc1ccc2c(Cl)c(OCCBr)oc(=O)c2c1 | half-life [4]: 26 h |
| 4 | – | O=C(Nc1ccccc1)Nc1ccc2c(Cl)c(OCCCBr)oc(=O)c2c1 | inhibition [6]: 17% |
| 13 | 15600 | O=C(NCc1ccccc1)Nc1ccc2c(Cl)c(OCCCBr)oc(=O)c2c1 | inhibition [6]: 21% |
| 6600 | – | CC(C)(C)NC(=O)Nc1ccc2c(Cl)c(OCCBr)oc(=O)c2c1 | K obs / 1 [11]: 56 M⁻¹ s⁻¹ |
| 3010 | 480000 | O=C(NCc1ccccc1)Nc1ccc2c(Cl)c(OCCBr)oc(=O)c2c1 | inhibition [6]: 23% |
| 1500 | – | COC(=O)CCC(=O)Nc1ccc2c(Cl)c(OCCBr)oc(=O)c2c1 | – |
| 300 | 21000 | O=C(Nc1ccccc1)Nc1cccc(C(=O)NC(Cc2ccccc2)C(=O)Nc2ccc3c(Cl)c(OCCBr)oc(=O)c3c2)c1 (centres undefined) | – |
| 3500 | 31000 | Cc1cccc(C(=O)N[C@@H](Cc2ccccc2)C(=O)Nc2ccc3c(Cl)c(OCCBr)oc(=O)c3c2)c1 | – |
| 40 | 170000 | C[C@H](NC(=O)Nc1ccc2c(Cl)c(OCCBr)oc(=O)c2c1)c1cccc2ccccc12 | – |
| 1900 | 40000 | O=C(O)CCC(=O)N[C@@H](Cc1ccccc1)C(=O)Nc1ccc2c(Cl)c(OCCBr)oc(=O)c2c1 | half-life [4]: 2.5 h |
| 24 | 24400 | CC(=O)Nc1ccc2c(Cl)c(OCCCBr)oc(=O)c2c1 | K obs / 1 [11]: 170 M⁻¹ s⁻¹ |
| 50 | 146000 | CC(C)(C)OC(=O)N[C@@H](Cc1ccccc1)C(=O)Nc1ccc2c(Cl)c(OCCBr)oc(=O)c2c1 | inhibition [6]: 19% |
